Activity calls are given as the source filed them. The calls are words filed in the database; no cut-off is given here.
Key:
[1] = molecular target: T1, Proteasome Macropain subunit MB1 (Homo sapiens) (UniProt P28074); assay: Inhibition of chymotrypsin-like activity of human 20S proteasome beta 5 subunit assessed as Suc-Leu-Leu-Val-Tyr-AMC substrate hydrolysis at 20 uM after 10 mins by fluorometric analysis
T1 sequence (whole entry): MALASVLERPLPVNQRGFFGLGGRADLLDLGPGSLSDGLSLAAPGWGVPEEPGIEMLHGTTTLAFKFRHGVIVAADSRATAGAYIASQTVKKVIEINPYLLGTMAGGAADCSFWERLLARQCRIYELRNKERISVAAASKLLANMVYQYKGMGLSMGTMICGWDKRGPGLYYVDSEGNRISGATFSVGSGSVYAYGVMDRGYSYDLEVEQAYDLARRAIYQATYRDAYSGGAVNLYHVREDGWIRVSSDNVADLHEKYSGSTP
How it was run: (§1)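 Single-concentration preliminary screen of human 20S proteasome activity. An equivalent amount of DMSO served as negative control. AMC release read by fluorescence at 30 °C (ex 380/em 460 nm). Percent inhibition was recorded, and at least 40% inhibition triggered full Ki assays.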

[2] = molecular target: T2, Proteasome Macropain subunit MB1 (Homo sapiens, UniProt P28074); assay: Inhibition of chymotrypsin-like activity of human 20S proteasome beta 5 subunit assessed as Suc-Leu-Leu-Val-Tyr-AMC substrate hydrolysis after 10 mins by fluorometric analysis
T2 sequence (P28074 whole entry): T1 sequence (whole entry)
How it was run: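 Human 20S proteasome at 0.004 mg mL-1 final, incubated at 30 °C with varied inhibitor concentrations. Buffer: 50 mM Tris pH 7.5, 10 mM NaCl, 25 mM KCl, 1 mM MgCl2, 0.03% SDS, 5% DMSO. Ki from progress-curve slopes fitted to a 4-parameter IC50 equation, Ki = IC50/(1+[S]/Km), Km measured separately. Mean of three.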

[3] = molecular target: Chymotrypsinogen A (Bos taurus) (UniProt P00766); assay: (§2) Inhibition of bovine pancreatic alpha-chymotrypsin activity assessed as Suc-Leu-Leu-Val-Tyr-AMC substrate hydrolysis after 10 mins
How it was run: (§3)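 Bovine pancreatic α-chymotrypsin in 50 mM Tris pH 8.0 with 100 mM NaCl, 5 mM EDTA and 7.5% DMSO. Suc-Leu-Leu-Val-Tyr-AMC at 75 (final) as substrate. AMC release was followed over 10 min.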

[4] = molecular target: Cathepsin B (Homo sapiens) (UniProt P07858); assay: Inhibition of cathepsin B (unknown origin) assessed as Cbz-Phe-Arg-AMC substrate hydrolysis
NCI60 = assay: Cytotoxicity against human NCI60 cells at 10^-5 M; format: functional, cell-based
[5] = molecular target: T3, Proteasome component C5 (Homo sapiens) (UniProt P20618); assay: Inhibition of caspase-like activity of human 20S proteasome beta 1 subunit assessed as Cbz-Leu-Leu-Glu-AMC substrate hydrolysis at 20 uM after 10 mins by fluorometric analysis; how it was run: as §1
T3 sequence (whole entry): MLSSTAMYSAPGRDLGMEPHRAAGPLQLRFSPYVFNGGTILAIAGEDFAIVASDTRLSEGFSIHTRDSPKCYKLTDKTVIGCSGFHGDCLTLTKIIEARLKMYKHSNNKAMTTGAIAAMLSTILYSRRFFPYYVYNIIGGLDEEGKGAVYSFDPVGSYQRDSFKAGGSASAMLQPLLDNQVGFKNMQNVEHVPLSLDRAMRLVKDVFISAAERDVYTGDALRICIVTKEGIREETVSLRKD

Chymotrypsinogen A = Chymotrypsinogen A (Bos taurus, UniProt P00766); assay: as §2; how it was run: as §3

inhibition [1] [%] | Ki [2] [µM] | inhibition [3] | inhibition [4] | inhibition [5] [%] | Ki (Chymotrypsinogen A) [µM] | SMILES | Activity (NCI60)
100 | – | – | – | – | – | CCN(CC)c1ccn(CC(=O)N[C@@H](CC(C)C)B(O)O)c(=O)c1 | –
87 | 0.33 | inactive | inactive | – | – | CC(C)CCNC(=O)Cn1ccc(Nc2ccccc2)cc1=O | inactive
86 | 7.55 | inactive | inactive | > 50 | – | O=C(Cn1ccccc1=O)NC12CC3CC(CC(C3)C1)C2 | inactive
97 | – | – | – | – | – | CC(C)C[C@H](NC(=O)Cn1ccc(Nc2ccccc2)cc1=O)B(O)O | –
100 | – | – | – | – | – | CC(C)C[C@H](NC(=O)Cn1ccc2ncccc2c1=O)B(O)O | –
100 | – | – | – | – | – | CC(C)C[C@H](NC(=O)Cn1cc(Br)c2ncccc2c1=O)B(O)O | –
72 | 1.48 | inactive | inactive | > 50 | – | COc1ccc(NC(=O)Cn2ccc(Nc3ccccc3)cc2=O)cc1 | inactive
84 | – | – | – | – | – | CC(C)C[C@H](NC(=O)Cn1ccc2c(c1=O)CCCN2C)B(O)O | –
23 | – | inactive | inactive | – | – | O=C(Cn1ccccc1=O)Nc1ccccc1 | inactive
21 | – | inactive | inactive | – | – | O=C(Cn1ccccc1=O)Nc1ccccc1C(=O)c1ccccc1 | inactive
56 | 0.56 | inactive | inactive | – | – | CC(C)CCNC(=O)Cn1cc(Br)c2ncccc2c1=O | inactive
28 | – | inactive | inactive | – | – | CCN(CC)c1ccn(CC(=O)NCCC(C)C)c(=O)c1 | inactive
10 | – | inactive | inactive | – | – | CC(C)CCNC(=O)Cn1ccc2ncccc2c1=O | inactive
67 | 8.03 | – | inactive | – | 6.65 | O=C(Cn1ccc(Nc2ccccc2)cc1=O)Nc1ccccc1C(=O)c1ccccc1 | inactive
35 | – | inactive | inactive | – | – | CC(C)CCNC(=O)[C@H](C)n1ccc2ncccc2c1=O | inactive
16 | – | inactive | inactive | – | – | O=C(Cn1ccc(Nc2ccccc2)cc1=O)NCc1ccccc1 | inactive
7 | – | inactive | inactive | – | – | CC(C)CCNC(=O)Cn1ccc2c(c1=O)CCCN2C | inactive
42 | 7.67 | inactive | inactive | – | – | CC(C)CCNC(=O)Cn1ccc(N2CCOCC2)cc1=O | inactive
32 | – | inactive | inactive | – | – | COc1ccc(NC(=O)Cn2ccccc2=O)cc1 | inactive
13 | – | inactive | inactive | – | – | O=C(Cn1ccc(Nc2ccccc2)cc1=O)NC12CC3CC(CC(C3)C1)C2 | inactive
100 | – | inactive | inactive | – | – | CC(C)C[C@H](NC(=O)[C@H](Cc1ccccc1)NC(=O)c1cnccn1)B(O)O | inactive
15 | – | inactive | inactive | – | – | O=C(Cn1ccccc1=O)NCc1ccccc1 | inactive
27 | – | inactive | inactive | – | – | CC(C)CCNC(=O)Cn1ccc(N2CCCCC2)cc1=O | inactive
100 | – | – | – | – | – | CC(C)C[C@H](NC(=O)[C@H](C)n1ccc2ncccc2c1=O)B(O)O | –
45 | 10.1 | inactive | inactive | – | – | CC(C)CCNC(=O)Cn1ccc2c(c1=O)CCCN2 | inactive
9 | – | inactive | inactive | – | – | O=C(Cn1ccc(Nc2ccccc2)cc1=O)Nc1ccccc1 | inactive
